These results are taken from PMC5395305 (Bioorganic & medicinal chemistry letters, 2017).

For data set [1], the system named is Rho/MRTF/SRF pathway (SRE.L promoter luciferase reporter). Briefly: Inhibition of Gα12-stimulated SRE.Luciferase activity in HEK293T cells. In kind it is cell-based. In short, it runs like this:
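HEK293T cells were transfected with a luciferase reporter driven by the MRTF-selective SRE.L promoter. Reporter activity was Gα12-stimulated, and inhibition of luciferase signal by test compound was measured. Values are means of n ≥ 3.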

The subject of data set [2] is bleomycin-induced dermal fibrosis. Briefly: Bleomycin-induced dermal fibrosis in mice. The class given is in vivo. The note with it: PO 50 mg/kg qd, 14 days, vs bleomycin treatment alone. The essentials: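 Three groups of mice (n=8) were treated daily for 14 days. Controls received intracutaneous PBS. The bleomycin group received intracutaneous bleomycin with concurrent oral gavage of vehicle. The treated group received intracutaneous bleomycin with concurrent oral gavage of test compound at 50 mg/kg. Read-outs were dermal thickness and hydroxyproline content, each compared with bleomycin alone.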

The next data set deals with ACTA2 expression. Nature of the data set: ACTA2 mRNA expression. The class given is cell-based. To be noted: Homo sapiens, Fibroblast, 24 h, read-out: ACTA2 (%ctrl), inhibition of ACTA2 expression (percent control), TGF-β-stimulated human dermal fibroblasts, 10 μM, 24 hrs, mean of n=3.
Data set [3] can be described thus: Stability to incubation with mouse liver microsomes. The class given is in vitro ADME. To be noted: relative to 1. (In general: Microsomes from liver hold many membrane-bound enzymes, among them those of drug oxidation.)
Data set [4] relates to conjunctival fibrosis (scar tissue formation). The note with it: preclinical model of conjunctival fibrosis; ref 18 (Yu-Wai-Man et al); cited from earlier work.
In data set [5] the test system is bleomycin-induced dermal fibrosis. The note with it: mice, 14 days of IP dosing, 100 mg/kg bid; cited from earlier work.

Regarding `C=C1CC(C(=O)Nc2ccc(Cl)cc2)CN(C(=O)c2cccc(-c3ccco3)c2)C1` (centres unmarked) [Cmpd 23], in data set [1] (relative to 5-carbonyl/parent series), the “Improvement of SRE.L potency” value is listed as around 10 fold.

Take `O=C(Nc1ccc(Cl)cc1)C1CN(C(=O)c2cccc(-c3ccncc3)c2)CC(F)(F)C1` (centres unmarked) [Cmpd 8f]: in data set [2], the “Reduction of bleomycin-induced increase in dermal thickness” value is listed as −55% and the “Reduction of bleomycin-induced increase in hydroxyproline content” value is −62%. As for `O=C(Nc1ccc(Cl)cc1)C1CN(C(=O)c2cccc(-c3ccco3)c2)CC(F)(F)C1` (centres unmarked) [Cmpd 8a], the mrna remaining at 10 µM in the data set with ACTA2 expression was determined as 9%. For the same compound, the “Lengthening of half-time in MLM (factor)” value in data set [3] is on record as “three”. Also, the “Effect on scar tissue formation” value in data set [4] was “prevent scar tissue formation”. For the compound `CN(C(=O)C1CCCN(C(=O)c2cccc(-c3ccco3)c2)C1)c1ccc(Cl)cc1` (centres unmarked) [Cmpd 26], the “Reduction of SRE.L activity” value in data set [1] (relative to 1) is on record as 10 fold. In the case of `O=C(Nc1ccc(Cl)cc1)C1CCCN(C(=O)c2cccc(-c3ccco3)c2)C1` (centres unmarked) [Cmpd 1], the “Effect on development of bleomycin-induced dermal fibrosis” value in data set [5] was “can attenuate the development of bleomycin-induced dermal fibrosis”.
